Compound activity (PubChem)
TLR4-MyD88 BLA: inhibitors of TLR4-MyD88 association in cells, primary screen, cell-based, HeLa CL3-4, BLA complementation, FRET ratio. Toll-like receptor 4 (Homo sapiens) + Myeloid differentiation primary response protein …. HeLa CL3-4 TLR4/MyD88 BLA complementation. inhibition, % at 8.4 µM. 200,000 compounds, 0.18% hits. AID 861, 2007; in the data active means inhibition above about 25%
UPR XBP1 act: activators of adaptive XBP1 UPR arm, primary screen, cell-based, CHO-XBP1 luciferase reporter, luminescence, uHTS; IRE1-XBP1 UPR activation; percent of tunicamycin response, DMSO as zero; activation, % at 20 µM; AID 463104, 2010; 330,000 compounds, 0.33% hits;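 active means versus positive control, 20 µM dose yields 30% or more activation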
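Test system: CHO-XBP1 luciferase reporter cells | Buffer or medium: Serum-containing F12 medium, 10% FBS | Schedule: 6 h compound exposure at 37 °C, 5% CO2 | Detection: Steady-Glo luciferase glow luminescence, 10 min after reagent addition | Read-out basis: Activation, % of tunicamycin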
NOD2 RIPK2 PPI: NOD2-RIPK2 binding disruptors in cells, primary screen, fluorescence, CHO cells, BLA complementation; inhibition, % at 4.98 µM; Receptor-interacting serine/threonine-protein kinase 2 (Homo sapiens), O43353; CCF4 ratio; 360,000 compounds, 0.38% hits; in the data active means inhibition above about 21%
CHOP inh: inhibitors of CHOP promoter induction, primary screen, cell-based, unfolded protein response, luciferase reporter; inhibition, % at 10 µM; CHO-K1 CHOP-promoter luciferase, tunicamycin-induced, 15-18 h; 220,000 compounds, 3.8% hits;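 active means compounds that reduced the stress-induced luciferase reporter signal by more than about 70% of percent inhibition, limit read from the data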
UPR CHOP act: activators of apoptotic CHOP UPR arm, primary screen, cell-based, CHO-CHOP luciferase reporter, luminescence, uHTS; UPR activation; percent of tunicamycin response over DMSO baseline; activation, % at 10 µM; 330,000 compounds, 0.34% hits; AID 449763, 2010;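 active means at 10 µM dose, activation of 40% or more, normalized to positive control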
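System: CHO-CHOP luciferase reporter cell line; amount: 500 cells/well; buffer or medium: F12 medium containing 10% fetal bovine serum; incubation: 6 h compound exposure at 37 °C after overnight seeding; measured by: luciferase luminescence after 10 min with Steady-Glo reagent; evaluation: % reporter activation, DMSO baseline versus tunicamycin full activation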
TLR9-MyD88 block: inhibitors of TLR9-MyD88 association in cells, primary screen, cell-based, CHO, BLA complementation, fluorescence; Toll-like receptor 9 (Homo sapiens) + Myeloid differentiation primary response protein …; CCF4 FRET ratio; inhibition, % at 4.98 µM; 340,000 compounds, 0.21% hits;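 active means inhibition above the mean over all tested compounds plus 3 SD, cut at about 21% in these data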
Target sequence (Q99836 whole entry, looked up): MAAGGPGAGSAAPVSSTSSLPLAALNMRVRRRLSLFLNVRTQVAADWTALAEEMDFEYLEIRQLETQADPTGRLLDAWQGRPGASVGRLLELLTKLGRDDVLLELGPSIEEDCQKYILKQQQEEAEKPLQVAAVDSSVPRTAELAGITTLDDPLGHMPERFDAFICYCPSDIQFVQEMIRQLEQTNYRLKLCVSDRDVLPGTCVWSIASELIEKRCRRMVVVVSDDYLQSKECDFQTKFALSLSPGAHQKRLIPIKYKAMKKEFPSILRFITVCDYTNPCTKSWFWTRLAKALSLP
Target sequence (Q9NR96 whole entry, looked up): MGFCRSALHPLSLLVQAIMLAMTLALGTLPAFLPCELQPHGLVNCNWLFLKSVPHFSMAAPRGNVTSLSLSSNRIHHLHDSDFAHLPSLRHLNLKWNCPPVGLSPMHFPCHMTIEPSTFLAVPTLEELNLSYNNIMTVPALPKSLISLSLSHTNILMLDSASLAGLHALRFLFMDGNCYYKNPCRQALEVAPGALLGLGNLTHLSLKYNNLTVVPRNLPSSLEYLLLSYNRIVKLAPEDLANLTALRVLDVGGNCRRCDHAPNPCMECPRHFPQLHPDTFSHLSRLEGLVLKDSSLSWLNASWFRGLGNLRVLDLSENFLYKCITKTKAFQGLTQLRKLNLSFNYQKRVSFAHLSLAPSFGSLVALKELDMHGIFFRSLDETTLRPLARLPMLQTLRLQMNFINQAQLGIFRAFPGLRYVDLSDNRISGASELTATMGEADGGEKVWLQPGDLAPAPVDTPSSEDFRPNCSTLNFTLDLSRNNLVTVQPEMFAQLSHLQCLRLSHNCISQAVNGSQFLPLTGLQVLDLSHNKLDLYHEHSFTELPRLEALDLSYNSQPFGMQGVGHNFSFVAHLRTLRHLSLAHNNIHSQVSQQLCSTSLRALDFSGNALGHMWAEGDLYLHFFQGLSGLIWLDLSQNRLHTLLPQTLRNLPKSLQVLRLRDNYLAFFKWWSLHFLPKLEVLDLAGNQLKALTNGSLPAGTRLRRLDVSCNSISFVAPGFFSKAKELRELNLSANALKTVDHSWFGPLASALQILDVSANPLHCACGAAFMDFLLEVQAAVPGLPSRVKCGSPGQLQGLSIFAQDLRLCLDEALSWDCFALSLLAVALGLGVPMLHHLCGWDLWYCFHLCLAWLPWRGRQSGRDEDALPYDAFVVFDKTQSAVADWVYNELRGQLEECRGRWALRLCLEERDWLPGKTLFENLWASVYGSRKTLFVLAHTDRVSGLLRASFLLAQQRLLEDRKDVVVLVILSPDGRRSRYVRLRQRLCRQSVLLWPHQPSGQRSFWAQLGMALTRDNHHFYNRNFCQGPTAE
A number is an active result; – = inactive; · = no result shown. The sample as a whole holds a higher share of hits than the screen did.

SMILES	TLR4-MyD88 BLA	UPR XBP1 act	NOD2 RIPK2 PPI	CHOP inh	UPR CHOP act	TLR9-MyD88 block
COc1ccc(-n2nnnc2SCc2nc3ccccc3s2)cc1	–	–	–	82	–	–
COc1ccc(/C=C/c2ccc(=O)n(Cc3ccccc3)n2)cc1	–	–	–	–	–	–
OC(COc1cccc2ccccc12)CN1CCN(c2cccc(Cl)c2)CC1 (stereo not given)	·	–	–	71.3	–	–
O=C(NCCc1ccc(Cl)cc1)C1CCC(CNc2nc(=S)[nH]c3ccccc23)CC1 (stereo not given)	–	–	–	87	–	–
Nc1cccc2c1C(=O)N(C(=O)/C=C/c1cccc(Br)c1)C2=O	·	·	–	–	·	–
Cc1ccc(NC(=O)Nc2nc(-c3ccc(C)s3)cs2)cc1	–	–	–	86.3	–	–
c1ccc(CN=C2CCCc3ccccc3N2)cc1	·	·	–	·	·	–
OCc1ccccc1-c1cnc2sc(NCc3ccc(F)cc3)nn12	·	·	–	·	·	·
COc1ccc(-c2cc3c(nn2)-c2ccccc2C3=O)cc1	–	–	–	78	–	–
NC(=O)c1nc(-c2cccs2)nc2c1[nH]c(=O)n2-c1ccc(F)cc1	–	–	–	76	–	–
Cc1ccc(S(=O)(=O)N2C[C@H]3[C@H]4C(=O)N(C)C(=O)[C@H]4CC(=O)[C@H]3[C@@H]2c2ccccc2Cl)cc1	·	·	–	·	·	·
CC(C)Oc1ccc(CN2CCC2(C)C(=O)NCc2cccc3ccccc23)cc1 (stereo not given)	·	·	–	·	·	·
Nc1ccn([C@@H]2O[C@H](C(=O)NCCCN3CCCC3=O)[C@@H](O)[C@H]2O)c(=O)n1	·	·	–	·	·	·
Cc1ccc2[nH]c(=O)c(-c3nc4cc(C)ccn4c3NCc3ccco3)cc2c1	–	–	–	92.7	–	–
CSc1cc(-c2ccccc2)n(Cc2c(Cl)cccc2Cl)c(=O)c1C#N	–	–	–	·	–	–
CCc1ccccc1OCC(=O)Nc1ccc(F)c(S(=O)(=O)N2CCOCC2)c1	·	–	–	·	–	–
CCOC(=O)/C=C/C(=O)Nc1ccccc1-c1ccccc1NC(=O)/C=C/C(=O)OCC	–	·	–	80.3	·	–
Cc1ccsc1/C=N/n1c(C2CCCCC2)n[nH]c1=S	–	–	–	84	–	–
COc1ccc(C2=Nc3ccccc3N(C(=O)c3ccc(C(F)(F)F)cc3)C2C(=O)Nc2c(C)cccc2C)cc1 (stereo not given)	·	·	–	·	·	·
C=CCOc1ccc(C2NC(=O)c3ccccc3O2)cc1 (stereo not given)	·	–	–	·	–	–
CC(C)CCNc1nc(-c2ccco2)c2c(c1C#N)CCCC2	–	–	–	–	–	–
CC(C)(C)c1ccc(-n2ncc3c2CCCC3NC(=O)c2ccco2)cc1 (stereo not given)	·	·	–	·	·	–
CCN(CC)C(=O)C1=C(C)N(CCC2=CCCCC2)C(=O)C(CC(=O)NCc2cccc3ccccc23)C1 (stereo not given)	·	·	–	·	·	–
Cc1ccccc1OCC(=O)N(Cc1nnc(-c2ccc(Cl)cc2)o1)C(C)C	·	–	–	·	–	–
Cc1ccc(Cn2ncc3c(N4CCN(Cc5ccc(Cl)cc5)CC4)ncnc32)cc1	–	–	–	79	–	–
SMILES	TLR4-MyD88 BLA	UPR XBP1 act	NOD2 RIPK2 PPI	CHOP inh	UPR CHOP act	TLR9-MyD88 block
CN(C)CCNC(=O)c1sc2nc(-c3ccccc3)cc(C(F)(F)F)c2c1N	·	–	–	·	–	–
COc1cccc(CN(C)C(=O)C2CCCN(C(=O)c3ccc(Cl)cc3)C2)c1 (stereo not given)	·	·	–	·	·	–
O=C(C(=O)N1CCN(C(=O)OCc2ccccc2)CC1)c1cccs1	·	·	–	·	·	·
COc1ccc(C2NN=C(c3ccc(C)cc3)S2)cc1 (stereo not given)	·	·	–	·	·	–
S=C(NCCSCc1ccccc1Cl)Nc1ccccc1	–	–	–	71.4	–	–
Cc1cc(C)c2c(N)c(S(=O)(=O)Cc3ccccc3)sc2n1	–	–	–	–	–	–
O=C(Nc1ccccc1Cc1ccccc1)c1ccccc1NS(=O)(=O)c1ccc(Cl)s1	–	–	–	70.8	–	–
CCOC(=O)c1c(NC(=O)COC)sc2c1CCCC2	–	–	–	86	–	–
c1cc(SSc2ccncc2)ccn1	·	–	–	·	–	–
Cc1ccc(-c2nc3ncccc3o2)cc1NC(=O)c1cc2ccccc2o1	–	–	–	70.3	–	–
Cc1cc2cc(CNC(=O)Nc3cccc(Cl)c3)ccc2n1C	–	–	–	–	–	–
CCCOc1ccc(-c2nnn(CC(=O)c3c[nH]c4ccccc34)n2)cc1	–	–	–	85	–	–
CC(C(=O)NC1=NCCS1)N1C(=O)C2CC=CCC2C1=O (stereo not given)	–	–	–	82.6	–	–
COc1ccc(Oc2nc(SC)nc3ccccc23)cc1	–	–	–	82	–	–
CC(=O)C(Sc1nc(NC(C)(C)C)nc(N(C)C)n1)C(C)=O	–	–	–	73	–	–
O=C1C2C3C=CC(CC3)C2C(=O)N1/N=C/c1ccc(O)cc1 (stereo not given)	–	–	–	–	–	–
CC(C)(C)NC(=O)C(c1ccsc1)N(CCc1ccccc1)C(=O)Cn1nnc2ccccc21 (stereo not given)	–	–	–	95	–	–
CC(=O)Nc1cc(-c2ccc(CO)cc2)cn2c(-c3cccc(C(F)(F)F)c3)cnc12	·	·	–	·	·	·
O=C(Nc1cccc(C(F)(F)F)c1)c1csc(COCCO)n1	·	·	–	·	·	·
OC(COc1ccc2ccccc2c1)CN1CCN(c2ccc(F)cc2)CC1 (stereo not given)	–	–	–	87.0	–	–
Cc1ccc(S(=O)(=O)N2[C@H](CC(=O)c3ccc(F)cc3)OC[C@@H]2C(C)C)cc1	·	·	–	·	·	·
O=C(NCCC1=CCCCC1)C1CCC(CNc2nc(=S)[nH]c3ccccc23)CC1 (stereo not given)	–	–	–	94	–	–
O=C(/C(Cl)=C/Nc1ccc(Br)cn1)C(F)(F)F	–	–	–	87	–	–
COc1cc(/C=N/N=C(N)N)ccc1OCc1ccc(Cl)cc1	–	–	–	78	–	–
Cn1nccc1-c1coc2c(C(=O)NCc3ccccc3)cccc12	·	·	–	·	·	·
